Source: paper PMC3366067 (Blood Cancer Journal, 2012)
Values belong to the molecule of their own block, whether it stands above or below them.

Columns and labels:
SET-2 xenografts = experiment: Subcutaneous SET-2 model of megakaryoblastic leukemia; assay type: in vivo, mouse; conditions: d18
How it was run: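 Female SCID-beige mice (9 weeks; n=12 per group) were implanted s.c. with 5 × 10^6 SET-2 cells in Matrigel. From d33 post-implantation, they were dosed orally for 19 days (d0–d18), with separate doses at least 8 h apart. Tumor volume was measured by caliper as (w²×l)/2, and tumors were weighed at the end. Synergy was assessed by Clarke's CI, with <0 counted as synergy. Statistics used ANOVA/Dunnett.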

MOLM-13 s.c. xenografts = experiment: Subcutaneous MOLM-13 xenograft model; assay type: in vivo, mouse; conditions: for reduction in tumor weight: d7
How it was run: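 Female SCID mice (n=12 per group) were given 5 × 10^6 MOLM-13 cells s.c. with Matrigel. Treatment started on d11 and ran 8 days, all oral: 50 mg/kg pacritinib daily in the evenings and 75 mg/kg pracinostat every other day. On the last day, tumors were excised and weighed. Metastases to lungs, breast fat-pad and lymph nodes were counted. Statistics used ANOVA/Dunnett.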

[1] = Pharmacokinetic analysis of pracinostat and pacritinib in plasma; assay type: in vivo, mouse; conditions: d14 vs d1
MCP-1 = experiment: Plasma cytokine/chemokine analysis in SET-2 tumor-bearing mice; assay type: in vivo, mouse; conditions: d18
How it was run: (§1)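 Plasma came from female SCID-beige mice bearing s.c. SET-2 tumors (5 × 10^6 cells) that had been dosed orally with the test compounds in the efficacy study. It was collected on d18, 3 h post-dose. A Luminex 32-plex mouse cytokine/chemokine panel measured the analytes. Comparators were uninoculated naive mice and vehicle-treated tumor-bearing mice.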

[2] = tested on: IL-6, IP-10, KC and MIP-1α; experiment: as above; assay type: in vivo, mouse
How it was run: as §1

pSTAT5 in SET-2 tumors = experiment: pSTAT5 levels in SET-2 tumors after chronic treatment; assay type: in vivo, mouse; conditions: end of study
How it was run: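 SET-2 s.c. tumors came from female SCID-beige mice dosed orally d0–d18. They were excised on the last treatment day, 3 h post-dose, and lysed. pSTAT5 was measured by western blot and compared with vehicle-treated animals.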

[3] = tested on: pFLT3, FLT3 in MOLM-13 tumors; experiment: Western blot analysis of MOLM-13 tumors; assay type: in vivo, mouse; conditions: chronic treatment with pacritinib alone, d7
[4] = Toxicokinetic studies in mice, single agent; assay type: in vivo; conditions: data not shown
[5] = tested on: panel of 11 AML cell lines; experiment: Cell proliferation assay; assay type: cell-based; conditions: Homo sapiens, 48 h, read-out: IC50 on cell proliferation
How it was run: (§2)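 Cells were seeded at a predetermined optimal density in log phase and rested 2 h before treatment. They were then exposed for 48 h to test compound in 9 serial-dilution steps from 10 μM to 1.5 nM, with 0.1% solvent. Viability was read by CellTiter-Glo luminescence. At least three independent experiments were run in triplicate, and IC50 came from curve fitting.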

HL-60 = experiment: Cell proliferation assay and in vitro synergy; assay type: cell-based; conditions: Homo sapiens, HL-60, 48 h, read-out: IC50 on cell proliferation
How it was run: as §2

[6] = tested on: pJAK2, JAK2, pSTAT5 and STAT5 in JAK2^V617F mutant cells (HEL92.1.7 and SET-2); experiment: Western blot of JAK-STAT signaling; assay type: cell-based, human; conditions: 125–500 nM for 24 h
How it was run: (§3)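 Cells were treated with test compound at 125–500 nM for 24 h, then lysed. Western blots of 25 μg total lysate were probed for pJAK2 (Y1007/1008), JAK2, pSTAT5 (Y694) and STAT5. JAK2V617F lines were compared with JAK2 wt lines.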

[7] = tested on: pJAK2, JAK2, pSTAT5 and STAT5 in JAK2 wt 32D cells; experiment: Western blot of JAK-STAT signaling; assay type: cell-based, murine; conditions: 125–500 nM for 24 h
How it was run: as §3

[8] = tested on: pJAK2, JAK2, pSTAT5 and STAT5 in JAK2 wt KARPAS 1106-P cells; experiment: Western blot of JAK-STAT signaling; assay type: cell-based; conditions: data not shown
How it was run: as §3

[9] = tested on: pFLT3 (Y591) in MV4-11 cells (FLT3-ITD); experiment: Western blot of FLT3 signaling; assay type: cell-based, human; conditions: 500 nM, 24 h
How it was run: (§4)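 Cells were treated with test compound at graded concentrations for 24 h, then lysed. Western blots loaded 50 μg total lysate for pFLT3 (Y591) and FLT3, and 25 μg for the other proteins. Other antibodies were pSTAT5 (Y694) and STAT5. FLT3-ITD lines were compared with wt-FLT3 RS4;11 cells.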

[10] = tested on: pFLT3 (Y591) in MOLM-13 cells (FLT3-ITD); experiment: Western blot of FLT3 signaling; assay type: cell-based, human; conditions: 500 nM, 24 h
How it was run: as §4

[11] = tested on: pFLT3, FLT3 and pSTAT5 in RS4;11 cells (wt FLT3); experiment: Western blot of FLT3 signaling; assay type: cell-based, human; conditions: RS4;11, 24 h, compared with FLT3-ITD cell lines
How it was run: as §4

MV4-11 xenografts = experiment: Subcutaneous MV4-11 xenograft model; assay type: in vivo, mouse
How it was run: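 Female BALB/c nude mice (8–10 weeks; n=10 per group) were implanted s.c. in the right flank with 1 × 10^7 MV4-11 cells in serum-free medium mixed 1:1 with Matrigel. From d9, they received 25 or 50 mg/kg per day by oral gavage (10 ml/kg) for 21 days. Tumor volume was measured by caliper as (w²×l)/2. Statistics used ANOVA/Bonferroni.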

HEL92.1.7 xenografts = experiment: Subcutaneous HEL92.1.7 xenograft model; assay type: in vivo, mouse; conditions: HEL92.1.7 model, 75 or 125 mg/kg every other day for 17 days
How it was run: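 Female BALB/c nude mice (8–10 weeks; n=5 per group) were implanted s.c. in the right flank with 5 × 10^6 HEL92.1.7 cells in serum-free medium mixed 1:1 with Matrigel. From d18, they were dosed by oral gavage (10 ml/kg) at 75 or 125 mg/kg every other day for 17 days. Tumor volume was measured by caliper as (w²×l)/2.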

[12] = tested on: HL-60 cells engrafted orthotopically; experiment: Orthotopic AML model; assay type: in vivo, mouse
How it was run: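 Female SCID mice (n=6 per group) received 1 × 10^7 HL-60 cells i.v. in 100 μl serum-free medium. From d30, once disease was established, they were dosed with 125 mg/kg test compound thrice weekly by oral gavage at 10 ml/kg. Paralysis symptoms were scored. Blood counts were taken from tail blood with a hematology analyzer and compared with age-matched uninoculated SCID mice. Statistics used ANOVA/Bonferroni.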

[13] = pacritinib 150 mg/kg twice daily

increase in AUC after chronic dosing in combination ([1]; pacritinib): approximately four-fold | increase in Cmax after chronic dosing in combination ([1]; pacritinib): approximately two-fold
SMILES: C1=C/COCc2cc(ccc2OCCN2CCCC2)Nc2nccc(n2)-c2cccc(c2)COC/1 [pacritinib]
TGI (tumor volume) (SET-2 xenografts; [13]): 61% | TGI on the basis of tumor weight (SET-2 xenografts; [13]): 47% | reduction in tumor weight (MOLM-13 s.c. xenografts; pacritinib 50 mg/kg daily): 14.7% | reduction of metastatic incidences (MOLM-13 s.c. xenografts; single-agent pacritinib): 60% | reduction of plasma MCP-1 levels (MCP-1; pacritinib single agent): 10% | plasma IL-6, IP-10, KC and MIP-1α ([2]; single-agent pacritinib): normalization | decrease of pSTAT5 levels in tumors (pSTAT5 in SET-2 tumors; pacritinib 150 mg/kg twice daily, 3 h post dose): about 50% | total levels of FLT3 in tumors [3]: increased expression total levels of FLT3 significantly | increase in exposure following repeated dosing [4]: two-fold

SMILES: CCCCc1nc2cc(/C=C/C(=O)NO)ccc2n1CCN(CC)CC [pracinostat]
IC50 [5]: 70 to 560 nM | IC50 (HL-60): 70 nM | pJAK2 (Y1007/08) and pSTAT5 (Y694) levels, total JAK2 and STAT5 protein [6]: decreased | pJAK2, JAK2, pSTAT5 and STAT5 protein levels [7]: remained unaffected | pJAK2, JAK2, pSTAT5 and STAT5 protein levels [8]: remained unaffected | pFLT3 (Y591) level [9]: near-total ablation | pFLT3 (Y591) level [10]: near-total ablation | levels of pFLT3 and FLT3, and pSTAT5 [11]: reduced, but to a lesser extent | Complete tumor regression at the end of the treatment (MV4-11 xenografts; 50 mg/kg per day for 21 days): 6 out of 10 | maximum body weight loss (MV4-11 xenografts; MV4-11 model, 25 or 50 mg/kg per day for 21 days): 7% | maximum body weight loss (HEL92.1.7 xenografts): 4.7% | numbers of platelets ([12]; 125 mg/kg thrice weekly): without significantly reducing | delay of the disease onset ([12]; 125 mg/kg thrice weekly from d30): 17 days | blood counts (white blood counts, lymphocyte counts) ([12]; 125 mg/kg thrice weekly, d15 of the study): normalizing blood counts to the levels of disease-free mice | reduction of death caused by progressive AML ([12]; 125 mg/kg thrice weekly, study d24): 50% | TGI on the basis of tumor weight (SET-2 xenografts; pracinostat 75 mg/kg q.o.d): 42.5% | reduction in tumor weight (MOLM-13 s.c. xenografts; pracinostat 75 mg/kg q.o.d): 19.2% | reduction of metastatic incidences (MOLM-13 s.c. xenografts; single-agent pracinostat): 50% | pharmacokinetic parameters after 14 days of co-administration with pacritinib ([1]; pracinostat): similar | reduction of plasma MCP-1 levels (MCP-1; pracinostat single agent): 40% | plasma IL-6, IP-10, KC and MIP-1α ([2]; single-agent pracinostat): normalization | pSTAT5 levels in tumors compared with vehicle treated animals (pSTAT5 in SET-2 tumors; pracinostat 75 mg/kg every other day): increased pSTAT5 levels
